What all share (type): functional
Test [1] has as its system Escherichia coli. The test can be described thus: Antibacterial activity against Escherichia coli B assessed as bacterial growth at 0.1 mM after 20 hrs by turbidometry relative to control. In outline: (§1)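 Tested at 1 × 10^-4 M in broth culture, a lower level chosen for limited solubility. Each inhibitor solution received a 2% inoculum of E. coli B or Staph. aureus stock culture. Incubated 20 hr at 37°C, then growth read as turbidity at 500 nm against untreated controls.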

The test system of test [2] is Staphylococcus aureus. Kind of test: Antibacterial activity against Staphylococcus aureus assessed as bacterial growth at 0.1 mM after 20 hrs by turbidometry relative to control. In short, it runs like this:
as §1

Test [3] has as its system Escherichia coli. Kind of test: Antibacterial activity against Escherichia coli B assessed as bacterial growth at 1 mM after 20 hrs by turbidometry relative to control. In short, it runs like this: (§2)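 Broth culture of E. coli B or Staph. aureus at inhibitor concentration 1 × 10^-3 M. Inoculum was 2% of stock culture added to each inhibitor solution. After 20 hr incubation at 37°C, turbidity was read at 500 nm and compared with controls.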

Test [4] has as its system Staphylococcus aureus. Kind of test: Antibacterial activity against Staphylococcus aureus assessed as bacterial growth at 1 mM after 20 hrs by turbidometry relative to control. In outline:
as §2

Each structure is given as a SMILES string.

Consider `O=C(O)/C=C/c1c[nH]c(=O)[nH]c1=O`, for which the Activity in test [1] and in test [2] was 90% each time.

In the case of `O=C(CO)c1c[nH]c(=O)[nH]c1=O`, the Activity in test [3] and in test [4] was 90% in each case.

For `C[N+](C)(C)CC(=O)c1c[nH]c(=O)[nH]c1=O.[Br-]`, the Activity in test [3] and in test [4] was 90% in each case.

In the case of `Nc1nc(-c2c[nH]c(=O)[nH]c2=O)cs1`, the Activity in test [3] and in test [4] was 90% in each case.

`O=c1[nH]cc(-c2c[nH]cn2)c(=O)[nH]1`: the Activity in test [1] and in test [2] was 90% in each case.

For `O=c1[nH]cc(-c2ncc[nH]2)c(=O)[nH]1`, the Activity in test [1] and in test [2] was 90% in each case.
